By IC50 is commonly meant the concentration needed to halve the response being measured.

The structures appear in SMILES notation.

The target in assay [1] is Tyrosine-protein kinase JAK1 (Homo sapiens, UniProt P23458). The assay can be described thus: Inhibition of human JAK1 using GEEPLYWSFPAKKK as substrate after 40 mins in presence of [gamma-33P-ATP] by scintillation counting method.
Assay [2] deals with Tyrosine-protein kinase JAK2 (Homo sapiens, UniProt O60674). The assay can be described thus: Inhibition of human JAK2 using KTFCGTPEYLAPEVRREPRILSEEEQEMFRDFDYIADWC as substrate after 40 mins in presence of [gamma-33P-ATP] by scintillation counting method.
Sequence of Tyrosine-protein kinase JAK2 (O60674 whole entry): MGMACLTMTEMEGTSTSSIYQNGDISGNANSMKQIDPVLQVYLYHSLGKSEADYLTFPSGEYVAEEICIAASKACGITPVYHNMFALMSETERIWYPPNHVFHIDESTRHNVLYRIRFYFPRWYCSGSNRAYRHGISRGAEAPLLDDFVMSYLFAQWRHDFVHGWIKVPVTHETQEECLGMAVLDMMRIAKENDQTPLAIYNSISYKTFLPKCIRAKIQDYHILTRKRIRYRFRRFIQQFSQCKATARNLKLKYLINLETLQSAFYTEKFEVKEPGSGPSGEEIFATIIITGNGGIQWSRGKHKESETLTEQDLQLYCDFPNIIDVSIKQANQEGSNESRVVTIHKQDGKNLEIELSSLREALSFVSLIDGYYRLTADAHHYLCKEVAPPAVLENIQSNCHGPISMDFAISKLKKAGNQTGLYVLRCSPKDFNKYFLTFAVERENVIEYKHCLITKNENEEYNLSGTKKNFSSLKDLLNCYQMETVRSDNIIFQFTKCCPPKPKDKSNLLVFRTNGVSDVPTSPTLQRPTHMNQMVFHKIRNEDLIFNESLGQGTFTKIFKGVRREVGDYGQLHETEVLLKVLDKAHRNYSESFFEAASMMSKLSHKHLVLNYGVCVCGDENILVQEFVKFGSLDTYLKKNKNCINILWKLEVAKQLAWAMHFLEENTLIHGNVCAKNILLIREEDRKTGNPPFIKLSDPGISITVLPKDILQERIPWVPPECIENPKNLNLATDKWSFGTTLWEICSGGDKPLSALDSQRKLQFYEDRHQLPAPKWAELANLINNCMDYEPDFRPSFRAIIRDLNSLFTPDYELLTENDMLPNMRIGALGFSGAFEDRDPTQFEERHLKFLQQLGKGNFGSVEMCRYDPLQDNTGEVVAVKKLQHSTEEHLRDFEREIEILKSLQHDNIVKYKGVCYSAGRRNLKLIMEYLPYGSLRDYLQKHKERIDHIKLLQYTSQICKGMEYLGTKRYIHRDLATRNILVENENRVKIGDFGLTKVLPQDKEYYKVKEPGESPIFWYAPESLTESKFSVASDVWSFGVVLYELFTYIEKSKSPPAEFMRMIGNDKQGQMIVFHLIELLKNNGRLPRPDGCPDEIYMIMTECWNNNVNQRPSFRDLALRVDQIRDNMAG
For assay [3], the species on record is Homo sapiens. The assay can be described thus: Selectivity index, ratio of IC50 for human JAK2 to IC50 for human JAK1. A digest of the protocol:
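Kinase activity assays run as a commercial service at Km ATP; IC50 values fitted from concentration-response data; ratio of JAK2 to JAK1 IC50.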

Sequence of Tyrosine-protein kinase JAK1 (P23458 whole entry): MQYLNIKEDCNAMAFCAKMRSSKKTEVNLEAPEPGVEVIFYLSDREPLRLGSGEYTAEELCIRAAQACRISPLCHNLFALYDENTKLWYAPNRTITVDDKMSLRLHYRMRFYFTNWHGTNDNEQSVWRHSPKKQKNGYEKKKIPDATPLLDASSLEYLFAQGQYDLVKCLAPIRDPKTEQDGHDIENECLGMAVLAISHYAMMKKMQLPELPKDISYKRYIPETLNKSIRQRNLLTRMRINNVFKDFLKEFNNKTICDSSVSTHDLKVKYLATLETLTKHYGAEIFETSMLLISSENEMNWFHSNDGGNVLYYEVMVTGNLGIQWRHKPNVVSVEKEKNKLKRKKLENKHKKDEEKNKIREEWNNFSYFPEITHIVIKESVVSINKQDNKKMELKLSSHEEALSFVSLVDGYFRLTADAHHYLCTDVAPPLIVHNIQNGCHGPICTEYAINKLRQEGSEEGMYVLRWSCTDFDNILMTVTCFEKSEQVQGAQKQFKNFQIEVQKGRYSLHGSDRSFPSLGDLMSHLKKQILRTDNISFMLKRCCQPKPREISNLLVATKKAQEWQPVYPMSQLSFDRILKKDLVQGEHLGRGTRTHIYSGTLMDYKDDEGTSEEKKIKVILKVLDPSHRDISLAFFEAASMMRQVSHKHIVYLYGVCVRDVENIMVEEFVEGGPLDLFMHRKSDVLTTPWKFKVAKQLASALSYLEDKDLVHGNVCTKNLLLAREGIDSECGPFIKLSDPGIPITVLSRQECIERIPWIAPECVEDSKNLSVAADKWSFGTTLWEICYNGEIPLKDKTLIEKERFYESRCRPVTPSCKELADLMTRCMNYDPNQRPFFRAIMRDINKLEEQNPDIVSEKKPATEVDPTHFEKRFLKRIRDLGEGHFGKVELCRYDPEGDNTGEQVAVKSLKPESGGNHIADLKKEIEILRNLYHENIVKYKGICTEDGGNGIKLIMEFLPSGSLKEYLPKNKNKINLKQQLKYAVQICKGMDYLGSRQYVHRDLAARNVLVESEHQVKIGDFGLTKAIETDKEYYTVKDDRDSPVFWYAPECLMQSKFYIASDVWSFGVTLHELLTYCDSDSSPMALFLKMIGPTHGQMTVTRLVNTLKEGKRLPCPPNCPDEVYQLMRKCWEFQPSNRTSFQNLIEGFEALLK

Take `CN(c1ncnc2[nH]ccc12)[C@H]1CN(C(=O)C2CC2)CC12CC2`: the 50% inhibitory concentration (IC50) was found to be 0.17 µM in assay [1] and 1.2 µM in assay [2]. The Ratio IC50 in assay [3] amounted to 7.1.
For `CN(c1ncnc2[nH]ccc12)[C@H]1CN(C(=O)Nc2ccc(Cl)c(Cl)c2)CC12CC2`, in that order: 0.04 µM, 1.3 µM and 33.
`CN(c1ncnc2[nH]ccc12)[C@H]1CN(C(=O)c2cccc(C#N)c2)CC12CC2`: the results for the IC50 in assay [1] and in assay [2] were 0.1 µM and 7.4 µM, respectively. The Ratio IC50 in assay [3] was determined as 74.
Regarding `Cc1ccc(NC(=O)N2C[C@H](N(C)c3ncnc4[nH]ccc34)C3(CC3)C2)cc1Cl`, the IC50 is 0.085 µM in assay [1] and 1.3 µM in assay [2]. Further, in assay [3], the Ratio IC50 stood at 15.
For `CN(c1ncnc2[nH]ccc12)[C@H]1CN(S(=O)(=O)c2ccccc2C#N)CC12CC2`, in that order: 0.05 µM, 0.48 µM and 9.6.
For `CN(c1ncnc2[nH]ccc12)[C@H]1CN(C(=O)c2cccnc2)CC12CC2` the same measures were 0.16 µM, 7.8 µM and 49.
Turning to `CC(=O)N1CCC(C(=O)N2C[C@H](N(C)c3ncnc4[nH]ccc34)C3(CC3)C2)CC1`, the IC50 came out at 0.18 µM in assay [1] and 2.5 µM in assay [2]. Moreover, the Ratio IC50 in assay [3] was 14.
In the case of `CCCCN1C[C@H](N(C)c2ncnc3[nH]ccc23)C2(CC2)C1`, the IC50 in assay [1] is 0.23 µM; in assay [2], 15 µM. In addition, the Ratio IC50 in assay [3] turned out to be 65.
For `CN(c1ncnc2[nH]ccc12)[C@H]1CN(C(=S)CC#N)CC12CC2`, in that order: 0.02 µM, 0.16 µM and 8.
On to `CCCCNC(=O)N1C[C@H](N(C)c2ncnc3[nH]ccc23)C2(CC2)C1`, for which the results for the IC50 in assay [1] and in assay [2] were 0.075 µM and 2.8 µM, respectively. Besides, the Ratio IC50 in assay [3] came out at 37.
Take `CN(c1ncnc2[nH]ccc12)[C@H]1CN(C(=O)c2ccc(C#N)cc2)CC12CC2`: the figures for the IC50 in assay [1] and in assay [2] were 0.19 µM and 4.5 µM, respectively. Besides, the Ratio IC50 in assay [3] came to 24.
As for `CCN1C[C@H](N(C)c2ncnc3[nH]ccc23)C2(CC2)C1`, the IC50 was 1.4 µM in assay [1] and 30 µM in assay [2]. The Ratio IC50 in assay [3] stood at 21.
Turning to `CN(c1ncnc2[nH]ccc12)[C@H]1CN(S(=O)(=O)c2ccc([N+](=O)[O-])cc2)CC12CC2`, the figures for the concentration for half-maximal inhibition (IC50) in assay [1] and in assay [2] were 0.0063 µM and 0.03 µM, respectively. In addition, in assay [3], the Ratio IC50 worked out at 4.8.
For `CC(C)S(=O)(=O)N1C[C@H](N(C)c2ncnc3[nH]ccc23)C2(CC2)C1`, the 50% inhibitory concentration (IC50) in assay [1] worked out at 0.02 µM; in assay [2] it was 0.13 µM. Also, the Ratio IC50 in assay [3] was 6.5.
For `CN(c1ncnc2[nH]ccc12)[C@H]1CN(C(=O)Nc2ccccc2-c2ccccc2)CC12CC2` the same measures were 1.5 µM, 9.1 µM and 6.1.
For `CN(c1ncnc2[nH]ccc12)[C@H]1CN(C(=O)Nc2ccccc2)CC12CC2` the same measures were 0.012 µM, 0.42 µM and 35.
As for `CN(c1ncnc2[nH]ccc12)[C@H]1CN(S(=O)(=O)c2ccccc2F)CC12CC2`, the results for the IC50 in assay [1] and in assay [2] were 0.013 µM and 0.097 µM, respectively. Also, the Ratio IC50 in assay [3] came out at 7.5.
For `COc1ccc(S(=O)(=O)N2C[C@H](N(C)c3ncnc4[nH]ccc34)C3(CC3)C2)cc1`, the IC50 is 0.0093 µM in assay [1] and 0.18 µM in assay [2]. The Ratio IC50 in assay [3] is 19.
For `CN(c1ncnc2[nH]ccc12)[C@H]1CN(C(=O)c2ccncc2)CC12CC2`, in that order: 0.14 µM, 6.5 µM and 46.
In the case of `Cc1cccc(S(=O)(=O)N2C[C@H](N(C)c3ncnc4[nH]ccc34)C3(CC3)C2)c1`, the results for the IC50 in assay [1] and in assay [2] were 0.012 µM and 0.066 µM, respectively. For the same compound, the Ratio IC50 in assay [3] came out at 5.5.
In the case of `CC(=O)NCC(=O)N1C[C@H](N(C)c2ncnc3[nH]ccc23)C2(CC2)C1`, the values for the IC50 in assay [1] and in assay [2] were 0.52 µM and 16 µM, respectively. Besides, the Ratio IC50 in assay [3] came to 31.
As for `CN(c1ncnc2[nH]ccc12)[C@H]1CN(S(=O)(=O)c2ccc(C(F)(F)F)cc2)CC12CC2`, the IC50 in assay [1] was 0.016 µM; in assay [2], 1.4 µM. For the same compound, the Ratio IC50 in assay [3] was found to be 88.
For `CN(c1ncnc2[nH]ccc12)[C@H]1CN(S(=O)(=O)N2CCOCC2)CC12CC2`, in that order: 0.031 µM, 0.26 µM and 8.4.
As to `CN(c1ncnc2[nH]ccc12)[C@H]1CN(S(=O)(=O)c2cccc(F)c2)CC12CC2`, the IC50 in assay [1] turned out to be 0.0028 µM; in assay [2], 0.0084 µM. Besides, the Ratio IC50 in assay [3] is 3.
For the compound `CN(c1ncnc2[nH]ccc12)[C@H]1CN(C(=O)c2cccc(C(F)(F)F)c2)CC12CC2`, the IC50 was 0.42 µM in assay [1] and 11 µM in assay [2]. In addition, in assay [3], the Ratio IC50 was 26.
Consider `CNC(=O)CC(=O)N1C[C@H](N(C)c2ncnc3[nH]ccc23)C2(CC2)C1`, for which the IC50 came to 0.67 µM in assay [1] and 13 µM in assay [2]. For the same compound, the Ratio IC50 in assay [3] came out at 19.
Turning to `CC(C)C(=O)N1C[C@H](N(C)c2ncnc3[nH]ccc23)C2(CC2)C1`, the IC50 in assay [1] was 0.17 µM; in assay [2], 2.8 µM. In addition, the Ratio IC50 in assay [3] was 16.
For the compound `CN(c1ncnc2[nH]ccc12)[C@H]1CN(C(=O)c2ccccc2)CC12CC2`, the IC50 in assay [1] was found to be 0.15 µM; in assay [2], 6.3 µM. Moreover, in assay [3], the Ratio IC50 is 42.
In the case of `CN(c1ncnc2[nH]ccc12)[C@H]1CN(S(=O)(=O)c2ccc(C#N)cc2)CC12CC2`, the IC50 in assay [1] stood at 0.0098 µM; in assay [2], 1.1 µM. Also, in assay [3], the Ratio IC50 stood at 110.
For the compound `CN(c1ncnc2[nH]ccc12)[C@H]1CN(C(=O)Nc2ccc(F)cc2)CC12CC2`, the IC50 came to 0.023 µM in assay [1] and 1 µM in assay [2]. Also, the Ratio IC50 in assay [3] came to 43.
In the case of `CN(c1ncnc2[nH]ccc12)[C@H]1CN(S(=O)(=O)c2ccccc2[N+](=O)[O-])CC12CC2`, the IC50 in assay [1] amounted to 0.026 µM; in assay [2], 0.47 µM. In addition, in assay [3], the Ratio IC50 came out at 18.
On to `CN(c1ncnc2[nH]ccc12)[C@H]1CN(C(=O)CN=[N+]=[N-])CC12CC2`, for which the IC50 amounted to 0.021 µM in assay [1] and 0.25 µM in assay [2]. For the same compound, the Ratio IC50 in assay [3] came out at 12.
For `CN(c1ncnc2[nH]ccc12)[C@H]1CN(C(=O)NC2CCCCC2)CC12CC2`, in that order: 0.069 µM, 4.4 µM and 64.
Turning to `CN(c1ncnc2[nH]ccc12)[C@H]1CN(C(=O)c2ccco2)CC12CC2`, the IC50 was determined as 0.053 µM in assay [1] and 0.93 µM in assay [2]. For the same compound, in assay [3], the Ratio IC50 came out at 18.
Turning to `CN(c1ncnc2[nH]ccc12)[C@H]1CN(C(=O)c2ccccc2C(F)(F)F)CC12CC2`, the IC50 was 0.5 µM in assay [1] and 9.1 µM in assay [2]. The Ratio IC50 in assay [3] was determined as 18.
Take `CC(C)COC(=O)N1C[C@H](N(C)c2ncnc3[nH]ccc23)C2(CC2)C1`: the concentration for half-maximal inhibition (IC50) worked out at 0.034 µM in assay [1] and 1.2 µM in assay [2]. Further, in assay [3], the Ratio IC50 amounted to 35.
Take `CN(c1ncnc2[nH]ccc12)[C@H]1CN(S(=O)(=O)N2CCCCC2)CC12CC2`: the IC50 is 0.015 µM in assay [1] and 0.15 µM in assay [2]. Further, in assay [3], the Ratio IC50 was found to be 10.

For the origin of these results see ChEMBL document CHEMBL4257478, “Design, synthesis and evaluation of (R)-3-(7-(methyl(7H-pyrrolo[2,3-d]pyrimidin-4-yl)amino)-5-azaspiro[2.4]heptan-5-yl)-3-oxopropanenitrile as a JAK1-selective inhibitor” (Medchemcomm, 2018).
